From PubChem BioAssay
SENP7 inh – SENP7 protease inhibitors, primary screen, biochemical, luminescence, uHTS; recombinant SENP7, Z-RLRGG-aminoluciferin luminescence, 40 min; inhibition, % at 5 µM; actives 1.5% (n = 330,000); AID 434973, 2010;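 active means inhibition above about 50% at the single test dose, limit read from the data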;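 further: plate controls were DMSO with enzyme for no effect and no enzyme buffer wells for full effect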
Target sequence (Q9BQF6 706-1050 limits assumed): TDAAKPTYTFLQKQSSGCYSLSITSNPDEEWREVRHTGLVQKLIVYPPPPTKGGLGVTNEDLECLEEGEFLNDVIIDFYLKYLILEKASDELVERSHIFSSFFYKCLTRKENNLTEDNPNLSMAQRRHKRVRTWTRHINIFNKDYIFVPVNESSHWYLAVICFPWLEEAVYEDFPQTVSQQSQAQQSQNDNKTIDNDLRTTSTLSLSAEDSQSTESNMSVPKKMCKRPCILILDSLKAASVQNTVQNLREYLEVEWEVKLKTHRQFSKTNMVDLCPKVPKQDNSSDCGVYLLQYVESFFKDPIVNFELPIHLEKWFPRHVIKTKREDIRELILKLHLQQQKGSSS
SENP8 block-1 – human SENP8 protease inhibitors, primary screen, biochemical, fluorescence, Nedd8 protein substrate, uHTS; Sentrin-specific protease 8 (Homo sapiens), Q96LD8; recombinant SENP8; inhibition, % at 20 µM; actives 0.64% (n = 360,000); AID 602440, 2012; in the data active means inhibition mostly above about 40%, no sharp cut-off; inactive means mostly below about 27%
UCH37 inh – inhibitors of human UCH37 deubiquitinase, primary screen, biochemical, Ub-AMC cleavage, fluorescence. actives 0.33% (n = 330,000). Ubiquitin carboxyl-terminal hydrolase isozyme L5 (Homo sapiens), Q9Y5K5. purified proteasome/UCH37. inhibition, % (no concentration beside the values);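 active means mean inhibition over replicate wells above about 20%, limit read from the data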;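 further: 0% = compound-free wells with enzyme and 100% = wells lacking proteasome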
Target sequence (Q9Y5K5 whole entry, looked up): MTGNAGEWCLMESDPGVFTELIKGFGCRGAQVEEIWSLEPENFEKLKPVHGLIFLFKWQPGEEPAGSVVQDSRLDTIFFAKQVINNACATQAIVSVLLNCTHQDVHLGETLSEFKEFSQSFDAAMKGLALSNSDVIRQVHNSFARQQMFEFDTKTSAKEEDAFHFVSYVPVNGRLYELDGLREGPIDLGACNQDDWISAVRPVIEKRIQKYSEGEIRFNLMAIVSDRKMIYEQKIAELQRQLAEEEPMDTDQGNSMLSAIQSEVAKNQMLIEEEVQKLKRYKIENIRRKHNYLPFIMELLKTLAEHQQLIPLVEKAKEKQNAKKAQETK
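system = Proteasome-associated human UCH37 deubiquitinase | amount = 0.15 nM proteasome as dispensed | medium = pH 7.4 Tris-HCl (50 mM) with ovalbumin, ATP-MgCl2, DTT | incubation = 30 min preincubation with enzyme, 25 min cleavage at room temperature | detection = AMC fluorescence 355/460 nm | read-out basis = percent inhibition | controls = no-proteasome and no-compound wells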
SENP6 block – SENP6 protease inhibitors, primary screen, biochemical, luminescence, uHTS. Recombinant SENP6 catalytic domain, aminoluciferin luminescence. AID 2599, 2010. Sentrin-specific protease 6 (Homo sapiens), Q9GZR1. actives 1.8% (n = 330,000). inhibition, % at 10 µM;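 active means inhibition above about 50% at the single tested dose, limit read from the data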;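 further: plate controls were DMSO wells with enzyme for no effect and DMSO wells lacking enzyme for full effect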
SENP8 block-2 – SENP8 protease inhibitors, primary screen, biochemical, luminescence. actives 1.2% (n = 330,000). inhibition, % at 10 µM. purified SENP8, Z-RLRGG-aminoluciferin cleavage; in the data active means inhibition above about 50%
SENP1 inh – human SENP1 catalytic domain inhibitors, primary screen, biochemical, FRET, uHTS; inhibition, % at 10 µM; actives 0.21% (n = 360,000); recombinant SENP1 catalytic domain, CyPet-SUMO1-YPet FRET cleavage;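 active means inhibition at least 30% at 10 µM, raw YFP signal under a set limit, fluorescence ratio 0.5 to 1.5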;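 further: 0% = enzyme with DMSO and 100% = no enzyme wells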
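material = recombinant human SENP1 catalytic domain, His6-tagged | quantity = 20 pM enzyme | reagent = 25 nM SUMO1 FRET substrate | compound dosing = 10 µM single point, 0.5% DMSO | timing = 50 min enzyme reaction, room temperature, light-protected | detection = FRET, CFP and YFP emission | control set = no-enzyme low, enzyme-DMSO high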
SENP8 confirm – SENP8 protease inhibitors, retest, confirmation, biochemical, luminescence, single concentration. Recombinant SENP8, Z-RLRGG-aminoluciferin luminescence, 60 min. inhibition, % at 12.5 µM. actives 40% (n = 6,200). shares compounds with SENP7 inh. AID 488912, 2010;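 active means mean inhibition across replicates above about 50%, limit read from the data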
SENP6 confirm – SENP6 protease inhibitors, confirmation, biochemical, luminescence, single concentration; shares compounds with SENP7 inh; recombinant SENP6, Z-RLRGG-aminoluciferin luminescence; inhibition, % at 12.5 µM; actives 58% (n = 6,200)
SENP7 confirm – SENP7 protease inhibitors, retest, confirmation, biochemical, luminescence, single concentration; shares compounds with SENP7 inh; recombinant SENP7, Z-RLRGG-aminoluciferin luminescence, 40 min; inhibition, % at 12.5 µM; actives 69% (n = 6,200); AID 488917, 2010
Casp3 select – caspase-3 protease inhibitors, confirmation, selectivity assay for SENP inhibitor project, biochemical, single concentration; shares compounds with SENP7 inh; actives 60% (n = 6,200); inhibition, % at 12.5 µM; purified caspase-3, Z-DEVD-aminoluciferin luminescence, 60 min;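 active means mean inhibition above about 50%, limit read from the data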;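 further: plate controls were enzyme with DMSO for no effect and wells without caspase-3 for full effect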
SENP luc ctr – counter-screen for SENP inhibitors: luminescence interference. shares compounds with SENP7 inh. Pre-incubated SENP8/Z-RLRGG-aminoluciferin, luciferase luminescence interference. inhibition, % at 12.5 µM. actives 39% (n = 6,200). AID 488919;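 active means mean inhibition above about 50% when retested at one dose, limit read from the data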;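 further: plate controls were DMSO wells with completed reaction for no effect and substrate without enzyme for full effect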
* = called active by the depositor; i = inactive; . = no result given. Most compounds without a hit are left out; they make up all but 2.6% or so of the library.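 How the source made its calls, unless noted: active means mean inhibition above about 50% in the one-dose retest (limit read from the data); inactive means the rest.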

SMILES | SENP7 inh | SENP8 block-1 | UCH37 inh | SENP6 block | SENP8 block-2 | SENP1 inh | SENP8 confirm | SENP6 confirm | SENP7 confirm | Casp3 select | SENP luc ctr
Cc1ccc(-c2nc3sc4c(c3c(=O)n2N)CCCC4)cc1 | 53.7* | -30.4 | -1.0 | 71.9* | 36.1 | 1.2 | 8.9 | 65.6* | 87.9* | 41.2 | 17.2
CCCc1[nH]n(-c2nc3ccccc3s2)c(=O)c1C=NCCCN(CC)CC | 39.8 | 13.1 | 5.3 | 68.3* | 41.8 | 1.7 | 48.7 | 21.8 | 33.1 | 60.4* | 57.3*
O=C(Nc1ccc(Br)cc1)Nc1ccccc1Cl | 93.5* | 18.9 | . | 80.7* | 67.5* | 2.5 | -1.7 | 68.3* | 90.3* | 37.6 | 2.7
COc1ccc(C)cc1Nc1n[n+](-c2ccccc2)c(-c2ccc(NC(C)=O)cc2)s1 | 5.8 | -7.9 | 2.9 | -17.7 | -6.2 | 4.3 | . | . | . | . | .
C#CCNC(=O)c1ccc(OCc2ccccc2)cc1Cl | 64.4* | 10.8 | -1.1 | 75.1* | 63.4* | -1.2 | 69.8* | 66.9* | 87.0* | 80.0* | 69.4*
CC1=C(C(=O)OC(C)C)C2(O)C(=O)c3ccccc3C2(O)N1 (stereo not drawn) | 4.6 | 26.1 | 13.7 | 1.1 | 5.8 | 2.9 | . | . | . | . | .
CCOC(=O)Cn1c2ccccc2c2nc(C)sc21 | -6.6 | 18.5 | 4.2 | 14.6 | 2.3 | -0.6 | . | . | . | . | .
O=C(NN=Cc1ccccc1)c1ccc(N2CCOCC2)c([N+](=O)[O-])c1 | . | . | -0.7 | . | . | . | . | . | . | . | .
O=C(NN=Cc1cc(Br)ccc1O)C(=O)Nc1ccccc1OC(F)(F)C(F)F | . | . | 4.5 | . | . | . | . | . | . | . | .
CCc1ccc2cccc3c2c1N=CN3C | 27.3 | 84.0* | 2.1 | 56.9* | 40.8 | -7.4 | 14.6 | 21.1 | 15.1 | 2.9 | 3.1
COc1cc(-c2nnc(-c3cccs3)o2)cc(OC)c1OC | -3.9 | -480.8 | -84.2 | -0.7 | -5.8 | -0.4 | . | . | . | . | .
C(=N\Nc1ccc2ccccc2n1)/c1ccc2c(c1)OCCO2 | -3.6 | -392.9 | . | 78.4* | 84.3* | -4.9 | 97.9* | 100.5* | 103.9* | 97.5* | 84.6*
CCC1Cc2c(nc(N)c3c(N)nc(N4CCCCC4)c(C#N)c23)O1 (stereo not drawn) | -1.5 | -414.0 | -172.0 | 13.7 | 7.1 | -54.1 | . | . | . | . | .
O=C(Nc1ccccc1C(=O)O)c1cccc(F)c1 | 37.8 | 23.6 | 5.1 | 74.8* | 50.8* | -0.8 | 74.8* | 70.4* | 92.5* | 87.0* | 74.7*
CC(=O)NCc1ccc(-c2csc(-c3cccs3)n2)cc1 | 39.9 | -66.8 | -7.5 | 62.0* | 35.8 | -5.0 | 48.5 | 42.7 | 72.8* | 35.1 | 56.7*
S=C(Nc1ccc(Cl)cc1)Nc1cccc2cnccc12 | 61.7* | -156.2 | -1.2 | 92.0* | 84.8* | -21.4 | 9.4 | 56.3* | 28.0 | 7.2 | 6.1
Cc1nn2cc(-c3ccc(-c4ccccc4)cc3)nc2s1 | 58.2* | -118.3 | -4.3 | -0.7 | 12.8 | 2.6 | 2.7 | 10.6 | 5.9 | 7.5 | 5.7
COc1cc(/C=N/O)ccc1OCc1ccccc1Cl | 50.2* | 7.9 | . | 66.7* | 41.4 | -0.5 | 43.1 | 54.8* | 79.0* | 33.0 | 59.4*
CCc1ccc(C(=O)COC(=O)c2n[nH]c3ccccc23)cc1 | 74.4* | -8.0 | 5.7 | 35.3 | 77.2* | 1.1 | -15.6 | 78.1* | 92.9* | 61.3* | 14.2
Cc1occc1C(=O)N/N=C/C(Br)=C\c1ccccc1 | 95.6* | 13.6 | . | 91.7* | 90.9* | 1.2 | 90.7* | 94.9* | 101.1* | 89.7* | 60.6*
CCOc1cccc(C(=O)NN=Cc2ccoc2)c1 | . | . | -2.3 | . | . | . | . | . | . | . | .
COc1ccc(Cl)cc1C(=O)Nc1ccc2c(c1)OCCO2 | -12.1 | 22.5 | 0.9 | -20.1 | -12.2 | -0.6 | . | . | . | . | .
O=C(Nc1ccc2ccccc2c1)c1ccccc1O | 96.3* | -130.1 | -2.3 | 99.1* | 95.5* | -1.1 | 93.5* | 96.5* | 102.1* | 92.1* | 64.0*
Cc1ccccc1NC(=O)c1onc2c1CCCC2 | 54.6* | 7.6 | -1.9 | 82.9* | 65.7* | 0.0 | 21.6 | 62.8* | 90.2* | 84.7* | 72.4*
CCc1ccc(/C=C2\SC(=S)N(CCCC(=O)Nc3ccccc3C(=O)O)C2=O)cc1 | 3.8 | 32.0 | . | 0.6 | -1.6 | 4.5 | . | . | . | . | .
SMILES | SENP7 inh | SENP8 block-1 | UCH37 inh | SENP6 block | SENP8 block-2 | SENP1 inh | SENP8 confirm | SENP6 confirm | SENP7 confirm | Casp3 select | SENP luc ctr
COc1ccc(-c2nnc(-c3cccs3)o2)cc1OC | 68.3* | -317.9 | -83.5 | 62.8* | 44.5 | 2.1 | 58.3* | 56.5* | 85.5* | 81.4* | 20.4
O=C(Nc1ccc2c(c1)OCCO2)c1ccc(Cl)c([N+](=O)[O-])c1 | 10.8 | 18.0 | 4.5 | 19.7 | -10.0 | 3.3 | . | . | . | . | .
COC(=O)NN=Cc1ccccc1OCCOc1ccc(OC)cc1 | . | . | 0.9 | . | . | . | . | . | . | . | .
Cn1ccsc1=NS(=O)(=O)c1ccc(F)cc1 | . | . | -0.2 | . | . | . | . | . | . | . | .
Cc1ccc2oc(-c3ccccc3C(=O)O)cc(=O)c2c1 | -0.8 | -16.8 | 3.0 | -5.9 | -11.5 | 2.8 | . | . | . | . | .
O=c1[nH]c2ccccc2nc1/C=C/c1ccc(O)cc1 | 92.1* | -385.4 | -14.2 | 93.0* | 93.3* | -27.4 | 96.8* | 97.6* | 102.0* | 91.9* | 82.9*
Oc1c(C=NCc2ccc(F)cc2)[nH]c2ccc(Br)c(Cl)c12 | 4.1 | . | . | 26.2 | 4.5 | . | . | . | . | . | .
CN1CCc2c(sc(N=Cc3c[nH]c4ccccc34)c2C(N)=O)C1 | . | . | 9.5 | . | . | . | . | . | . | . | .
O=C(c1ccc(F)cc1)c1cc2ccccc2o1 | 66.6* | 18.2 | 0.8 | 83.7* | 51.5* | 2.9 | 7.3 | 45.6 | 83.5* | 57.2* | 17.7
